In this data set the test system is MS2 coat protein. The experiment in a line: apparent Kd, MS2 coat protein; higher = weaker binding; RNA-MaP array; FMN 200 µM where present. The essentials: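 In 100 mM Tris-HCl pH 7.5, 80 mM KCl, 4 mM MgCl2, BSA, DTT, yeast tRNA and Tween-20, SNAP-549-labelled MS2 coat protein was titrated from 0.7 or 1.5 nM, doubling to 3 µM, over designs transcribed by stalled E. coli RNA polymerase on Illumina sequencing-chip clusters. This was done first without ligand, then with ligand held constant. After green signal was normalised to red-channel RNA signal and control-cluster median Fmax, the apparent Kd was taken as the median of filtered per-cluster binding-curve fits.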

Setting [1] is: designed as: OFF switch for flavin mononucleotide, no ligand.
[2] abbreviates: ligand present: flavin mononucleotide, designed as: OFF switch for flavin mononucleotide.
Where [3] appears, read: designed as: ON switch for flavin mononucleotide, no ligand.
Setting [4] is: ligand present: flavin mononucleotide, designed as: ON switch for flavin mononucleotide.

In general, apparent Kd refers to a dissociation constant that holds for the conditions of the assay. In the case of “UUCAGCUUGACAGGAUAUACAUGUCAGCGAAAGCUGACUAUCUUAAUAACAUGAGGAUCACCCAUGUAGAAGGGUCGAGCUGAA”, the “apparent Kd” value under setting [1] came out at 16.4 nM and the “apparent Kd” value under setting [2] was found to be 25.6 nM.
The matching figures for “GUACGUGGACAGAAGGUGACAUGAGGAUCACCCAUGUUAGUUGAGGUACCAGCGAUCCGCGUGAUUGAGGAUAUGUCUGCGGGC”: 16.1 nM and 42.4 nM.
With “CAUAUACAUGAGGAUCACCCAUGUGAGGAUAUGCUUUAUUAUUAUUAUUAUUAUUGUUGCAGAAGGUACAUUAC”, the “apparent Kd” value was determined as 24.2 nM under setting [1] and 20.6 nM under setting [2].
In the case of “AGCGUGUAAGGAUAUACGUCGGAUAGCGAAUACUGUCCCUAGUAGAAGGUACAUGAGGAUCACCCAUGUGUCCA”, the “apparent Kd” value came out at 23.9 nM under setting [1] and 51.8 nM under setting [2].
Turning to “UGUUGUAUUACAGGAUAUCUAUUAUUUUUGUUUAGAGAAGGGUAUUCACAUGAGGAUCACCCAUGUAUAUACGAGGAAGUUGUG”, the “apparent Kd” value was 53.5 nM under setting [3] and 61.8 nM under setting [4].
In the case of “CCAGAUAUGUGAGGAUAUAGAGUGGAAUACACUCUAGAAGGUAUGUGAAAACAUGAGGAUCACCCAUGUCAUUGAUUAUCUGGA”, the “apparent Kd” value turned out to be 26 nM under setting [3] and 27.5 nM under setting [4].
As to “GCACAGGCAGGAUAUACAUGAGGAUCACCCAUGUGACCCUUGAAGUACUCGCGUACUCGUAGAAGGGCCUGUGC”, the “apparent Kd” value came out at 177 nM under setting [1] and 302 nM under setting [2].
For “GUCUUCCUAGGAUAUACAUGAGGAUCACCCAUGUACAGUUUCGUCUAGGGAUACUCGCGUAGAAGGAGGUGGAU”, the “apparent Kd” value is 20.8 nM under setting [1] and 26.5 nM under setting [2].
On to “UAAGUACAUGAGGAUCACCCAUGUUGGAAUAGAGCAGGAUAUGUGCAGAGGGAAAUAAAAACAGAAGGGCUAAGAA”, for which the “apparent Kd” value reads like this: under setting [3], 45.3 nM; under setting [4], 28.6 nM.
As for “AACUAGCUAGGAUAUACAUGAGGAUCACCCAUGUAAAAAAAAAAAAAAAGAUAUAUAUGUAGAAGGAGCUAGUA”, the “apparent Kd” value was 33.7 nM under setting [1] and 44.9 nM under setting [2].
Turning to “AUUUAAAUGUCAGGAUAUGGUAGUUUAUACUUAUUAGAAGGGAUAAUUAUACUCAAGUACAUGAGGAUCACCCAUGUUAAAUCA”, the “apparent Kd” value runs as follows: under setting [3], 21.9 nM; under setting [4], 21.5 nM.
Regarding “GGGAAGUUAGGAUAUGCUGCUCGUCACUUGCGUGAUGAGUAGCAGAAGGGACAUGAGGAUCACCCAUGUAAAGA”, the “apparent Kd” value by setting is: under setting [1], 41.6 nM; under setting [2], 26.2 nM.
With “CUGUAUGAUGUAGGAUAUACUUUAAUAUUGUAAGUAGAAGGACAUGAGGAUCACCCAUGUAUAUAAAUUUUAAUUAUUUUUGCG”, the “apparent Kd” value is, setting by setting: under setting [1], 51.2 nM; under setting [2], 39.3 nM.
For “CAAGGUGGAGGAUAUACAUGAGGAUCACCCAUGUAAGGACAAUAAAUAAGAUGAAGAAGUAGAAGGCCACUCAA”, the “apparent Kd” value was determined as 41.4 nM under setting [1] and 46.3 nM under setting [2].
As to “CACUCGUGUCUAGGAUAUGAGUGACAAGCACGAGAUUUUCUCGACGCUAGCUCAGAAGGAGACAUGAGGAUCACCCAUGUAAGG”, the “apparent Kd” value is, setting by setting: under setting [1], 85.3 nM; under setting [2], 16.6 nM.
The like results for “AAAUUUUGUCAAGGAUAUGUAUAAUUGAGUUGAAAACAUGAGGAUCACCCAUGUAUAUGGUGGGAACAGAAGGUGAAUAAGUAA” were, in that order, 195 nM and 151 nM.
As to “CUACUCGUUGUGAGGAUAUCGUUUUCGUCACGGAUCGAGAAGGCACAUGAGGAUCACCCAUGUUUGAUGUGGAU”, the “apparent Kd” value amounted to 32.1 nM under setting [1] and 79.7 nM under setting [2].
With “GCUGUGGCAUGAGGAUAUGGUCACGUUUCGUGACCAGAAGGCAUGUCAAUAGACAUGAGGAUCACCCAUGUAGUUAACACAGCA”, the “apparent Kd” value under setting [3] amounted to 497 nM and the “apparent Kd” value under setting [4] is 41.9 nM.
On to “GGUGCGUAUGUGAGGAUAUGCUGGUCCUUGGAUCGGCAGAAGGCACAUGAGGAUCACCCAUGUGGUGUCGUACG”, for which the “apparent Kd” value was 59.6 nM under setting [1] and 228 nM under setting [2].
Take “UUUACAUACAUGAGGAUCACCCAUGUGUUCACCCAUGUAAAUCAGGAUAUAUAUAUAUAGAAUGUAUAGAAGGGAUAAUUUUUU”: the “apparent Kd” value under setting [1] is 97.5 nM and the “apparent Kd” value under setting [2] stood at 99.7 nM.
Turning to “UUUAAGUGAGGAUAUACGAAUAGUAAGUAAGUAUUACAGACGUAGAAGGCACAUGAGGAUCACCCAUGUAAAUA”, the “apparent Kd” value under setting [1] amounted to 30.1 nM and the “apparent Kd” value under setting [2] was found to be 28.2 nM.
On to “AUUUUAUAAUAGAAGGUAGACUUCAUGAGGAUCACCCAUGUGUUGGUACUAAGGAUAUGUAAUAACAUGAGGAUCACCCAUGUC”, for which the “apparent Kd” value under setting [3] is 53.3 nM and the “apparent Kd” value under setting [4] was 51.7 nM.
Turning to “UAUGUACGAGGAUAUACAUAGAUACAGAUACAUGUAGACGUACAUGAGGAUCACCCAUGUAGAAGGCGUAUAUA”, the “apparent Kd” value runs as follows: under setting [1], 101 nM; under setting [2], 122 nM.
As for “GACUGCUGAGGAUAUACAUGAGGAUCACCCAUGUGCUUCAGUAUCGAAAGAUACAUUGGUAGAAGGUGGUAGUC”, the “apparent Kd” value by setting is: under setting [1], 13.4 nM; under setting [2], 21.4 nM.
On to “GGAUAGGACAGAGGAUAUACGUGCUAGAGAUACUAGCAAAAUUUCCUCACAUGAGGAUCACCCAUGUAGAAGGCUGUCCUAUCC”, for which the “apparent Kd” value reads like this: under setting [1], 18.5 nM; under setting [2], 435 nM.
On to “UAUUCUUACGAAGGAUAUGGUUACAUGAGGAUCACCCAUGUAUGUAUAUUGAUCUAGUUUUUUAACCAGAAGGUCGUGAGUAUA”, for which the “apparent Kd” value under setting [1] came out at 40.4 nM and the “apparent Kd” value under setting [2] was 54.2 nM.
With “UGGUCCUAGGGAGGAUAUGGGAAGAUACAUGAGGAUCACCCAUGUUUAAGAAUGCCGAGAGGCAACUAGAAGGCCCUAGUACCU”, the “apparent Kd” value under setting [3] came out at 439 nM and the “apparent Kd” value under setting [4] was 20.6 nM.
Take “CUAUGGCAAGGAUAUCUUGGCUAGAACAUGAGGAUCACCCAUGUCUACUGUACUAAUAUCGGAGAAGGUGCUAGAA”: the “apparent Kd” value is 27.6 nM under setting [1] and 19.1 nM under setting [2].
Consider “AAACGGAUCCGCGGUUGAUGCUAACUAGAAGGGCAGGUCACAUGAGGAUCACCCAUGUAGUAUAUGUAGGAUAUAGGAAGCGUG”, for which the “apparent Kd” value runs as follows: under setting [3], 140 nM; under setting [4], 26.9 nM.
On to “GCACGAGACUAAGGAUAUGGUGUAUCUACAUGAAACAUGAGGAUCACCCAUGUAGUAAGUAUGAUUCAGAAGGUAGAGACGUGC”, for which the “apparent Kd” value by setting is: under setting [3], 49.7 nM; under setting [4], 23 nM.
Turning to “AUCCGGAAUGUUAGGAUAUCUUGGCGCCUGUGCUUGGAGAAGGGACAUGAGGAUCACCCAUGUCCUCUCGGAAA”, the “apparent Kd” value turned out to be 13.1 nM under setting [1] and 14.9 nM under setting [2].
In the case of “AAGAAGUCAGGAUAUGCAUGGCGGGACUUGCGUCGUGGCGUGCAGAAGGGACAUGAGGAUCACCCAUGUAAAGU”, the “apparent Kd” value runs as follows: under setting [1], 49 nM; under setting [2], 45.4 nM.
Consider “CCAGCGUAUGUGAGGAUAUGCUGGUCCUUGGAUCAGCAGAAGGCACAUGAGGAUCACCCAUGUAGAGACGUUGG”, for which the “apparent Kd” value by setting is: under setting [1], 27 nM; under setting [2], 29.8 nM.
The like results for “CCAUUCAGAGGAUAUGCGCAUAGAUAAGACUUUUUUUCUUAACAUGAGGAUCACCCAUGUAGAAGGCUGUAACC” were, in that order, 19.7 nM and 18.6 nM.
As for “UCGCUGCGAGGAUAUACGUUUGCGCGCUUUCGUUUGCGCGUACAUGAGGAUCACCCAUGUAGAAGGCGCGCUGC”, the “apparent Kd” value by setting is: under setting [1], 15.5 nM; under setting [2], 15.5 nM.
On to “GCUUGUAGAGGAUAUACGAGGGCCCGAGCGGAUAACACCGCACAUGAGGAUCACCCAUGUAGAAGGCUACCACC”, for which the “apparent Kd” value under setting [1] stood at 25.3 nM and the “apparent Kd” value under setting [2] was 284 nM.
For “CGCGAUAGCAUAGGAUAUUGAUACAUGAGGAUCACCCAUGUCAACCAUGAAGCUCGAAUUGUUGACAAGAAGGAUGAGGUCGCG”, the “apparent Kd” value runs as follows: under setting [3], 81.3 nM; under setting [4], 55.3 nM.
Regarding “CUGUGACGGUGCGCAAGUGGACGUAGAAGGGUCACAUGAGGAUCACCCAUGUGGGCCUGCUAGUGACAGGAUAUACGUUCGUAC”, the “apparent Kd” value under setting [1] came to 13.7 nM and the “apparent Kd” value under setting [2] was 38.3 nM.
Turning to “CGUAUGUCAGGAUAUGUGUAUGCCGCUCAGGGCGAGCGGCAGCAGAAGGGACAUGAGGAUCACCCAUGUUCGGG”, the “apparent Kd” value by setting is: under setting [1], 62.5 nM; under setting [2], 127 nM.
“UCCCAACAUGAGGAUCACCCAUGUAAGGAUAUCUUACUCAUGGACGUCCAUGAGGACCGGAGAAGGUACGUGUA”: the “apparent Kd” value was 19.4 nM under setting [1] and 19.8 nM under setting [2].
Consider “GCUGCAUAGGCAGGAUAUGCAAAAGCAGAUGCAAAGCAUCUGCAAGAAACAUGAGGAUCACCCAUGUAGAAGGGCCUGUGCAGU”, for which the “apparent Kd” value came out at 21.4 nM under setting [1] and 20.2 nM under setting [2].
Take “AUCAGCUCGUCAGGAUAUACGUCACUGCUUCGGCAGUGUAAUAAAAUAACAUGAGGAUCACCCAUGUAGAAGGGACGAGCUGAU”: the “apparent Kd” value under setting [1] stood at 5.93 nM and the “apparent Kd” value under setting [2] is 6.13 nM.
“CCGGAAAUGAAGGAUAUAGGCGUCGAUAGACUCCUAGAAGGUCAUACAUGAGGAUCACCCAUGUGUCCUACCGG”: the “apparent Kd” value worked out at 16.5 nM under setting [1] and 29.8 nM under setting [2].
Regarding “CCGGUAAAGGAGGAUAUAGGAGUCGAUAGACACCUAGAAGGCCUGACAUGAGGAUCACCCAUGUGUCCUUCCGG”, the “apparent Kd” value is, setting by setting: under setting [1], 17.7 nM; under setting [2], 76.7 nM.
In the case of “GACUCGCGCACAGGAUAUCCACGGAGCGGACGCGGAGAAGGGUGACAUGAGGAUCACCCAUGUACGUGAGUCUAGAUCACUUCC”, the “apparent Kd” value is, setting by setting: under setting [3], 76.8 nM; under setting [4], 22.5 nM.
Turning to “GACCGUCACAAUAACCGGUUGAACGAGGAUAUGAUCACUGGGCCUGCACAUGAGGAUCACCCAUGUCAGAAGGCGUUCAGUCCC”, the “apparent Kd” value reads like this: under setting [1], 5.53 nM; under setting [2], 16.4 nM.
The matching figures for “AUCCUGCGAGGAUAUACAUAAUUUUUUUCAUUUUGACUCGAACAUGAGGAUCACCCAUGUAGAAGGUGCUACAC”: 36.7 nM and 32.5 nM.
Take “GUAGCUAUCGGAGGAUAUUUAUACCGUAAACGGACAUGAGGAUCACCCAUGUGGCGAAAGCCUUGGGAGAAGGCCGAUAGCUAC”: the “apparent Kd” value runs as follows: under setting [3], 32.6 nM; under setting [4], 4.68 nM.
